Consider three compounds from paper PMC12215001 (Scientific Reports, 2025).

Assay [1] has as its system N/P(14) cells. In words: Western blot analysis. It counts as cell-based. An outline of the steps: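 N/P(14) cells were treated two ways: a concentration series for 24–48 h, or 10 µM for 6–48 h. Lysis was in SDS buffer, followed by SDS-PAGE and PVDF blotting. Probes: caspases, PARP, a CK2 substrate consensus (pS/pT)DXE antibody, and phospho-Akt (S129)/Akt and phospho-XRCC1. Bands were normalized to GAPDH as fold of control. Mean±S.D., n = 3, one-way ANOVA with Dunnett.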

Assay [2] concerns N/P(14) cells. In words: RT-qPCR and Western blot of base excision repair genes. The settings on record: 5 µM, 24 h (RT-qPCR). It counts as cell-based. An outline of the steps:
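For mRNA, cells got 5 µM test compound for 24 h. RNA was taken by TRIzol with 1-bromo-3-chloropropane phase separation and isopropanol precipitation, reverse-transcribed, then run by green-dye qPCR with gene-specific primers (n = 3, unpaired two-tailed t-test). Protein levels were read by western blot, with band densities normalized to GAPDH.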
Background: Real-time PCR tracks product formation cycle by cycle.

A further assay has as its target CK2α (Homo sapiens, UniProt P68400). In words: In vitro CK2α kinase activity assay. The format is biochemical. The settings on record: 10-dose, threefold serial dilution starting at 100 µM, 10 µM ATP.
Assay [3] concerns N/P(14) cells. In words: Cell cycle analysis, propidium iodide staining and flow cytometry. The format is cell-based. The settings on record: 24-48 h, time- and concentration-dependent. (A flow cytometer gives signals particle by particle.)
Assay [4] deals with N/P(14) cells. In words: SRB assay, combination index. The format is cell-based. The settings on record: 48 h, CI below one indicates synergism. The method in brief: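 N/P(14) cells got doxorubicin or mitomycin C, with or without test compound, for 48 h. Growth was measured by SRB staining: TCA fixation, 1% acetic acid wash, Tris solubilization, absorbance at 515 nm. Combination index was computed from the combined dose–effect data; CI < 1 taken as synergism.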
In general terms: In SRB staining, fixed cells bind dye roughly in proportion to their protein.

The test system of assay [5] is J82R cells (cisplatin-resistant subline of J82). In words: SRB assay, cell growth inhibition. The note with it: 48 h. It counts as cell-based. The method in brief:
(§1)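 Cell lines: NTUB1 and N/P(14) in RPMI 1640, J82 in EMEM, and J82R (J82 adapted stepwise to 10 µM cisplatin); all in 10% FBS at 37 °C, 5% CO2, passage <10, mycoplasma-tested. SV-HUC-1 was grown in F12K. Cells were treated 48 h in 96-well plates, then TCA-fixed (10%) and stained with 0.4% SRB. After 1% acetic acid washes, dye was dissolved in 10 mM Tris base and read at 515 nm. GI50 = concentration giving 50% growth inhibition.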

The next assay has as its system J82R cells. In words: Western blot analysis. It counts as cell-based. The settings on record: 24-48 h. The method in brief: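 J82R cells got the indicated test compound concentrations for 24–48 h. Proteins were extracted in SDS lysis buffer, run on SDS-PAGE, transferred to PVDF, and probed for caspase-3, -8, -9 and PARP. Band densities were normalized to GAPDH and expressed as fold of untreated control. Mean±S.D., n = 3–4, one-way ANOVA with Dunnett's test.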

Assay [6] deals with N/P(14) cells (cisplatin-resistant subline of NTUB1). Put plainly: SRB assay, cell growth inhibition. The format is cell-based. An outline of the steps: as §1
For assay [7], the system named is SV-HUC-1 cells (normal uroepithelial). Put plainly: SRB assay, cell growth inhibition. The format is cell-based. The note with it: SV-HUC1, 48 h. The method in brief:
as §1

A further assay concerns J82 cells. In words: SRB assay, cell growth inhibition. It counts as cell-based. The note with it: 48 h. An outline of the steps:
as §1

The next assay concerns NTUB1 cells. Put plainly: SRB assay, cell growth inhibition. It counts as cell-based. The settings on record: 48 h. The method in brief:
as §1

The GI50 is the concentration that inhibits growth by half. High values mean lower sensitivity of the cells, low ones greater sensitivity of the cells.

Chain of CK2α (P68400 whole entry): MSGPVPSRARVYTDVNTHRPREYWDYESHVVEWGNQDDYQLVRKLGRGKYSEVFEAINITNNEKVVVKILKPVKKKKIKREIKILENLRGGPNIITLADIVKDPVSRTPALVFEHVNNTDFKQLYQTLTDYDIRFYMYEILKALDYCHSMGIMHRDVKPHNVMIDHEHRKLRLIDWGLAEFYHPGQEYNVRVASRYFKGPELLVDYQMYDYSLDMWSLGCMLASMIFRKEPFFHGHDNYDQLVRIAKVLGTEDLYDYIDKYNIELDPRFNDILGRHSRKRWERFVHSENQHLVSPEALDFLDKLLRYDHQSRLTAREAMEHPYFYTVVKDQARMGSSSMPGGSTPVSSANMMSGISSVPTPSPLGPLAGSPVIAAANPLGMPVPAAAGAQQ

On to `O=C(O)c1ccc2c(c1)nc(Nc1cccc(Cl)c1)c1ccncc12` [CX-4945, reference compound], for which the PARP cleavage entry in the assay with N/P(14) cells [1] (24 h) is “increased”. The “phosphorylation of the downstream targets Akt and XRCC1” value in the assay on N/P(14) cells [1] (24 h, concentration-dependent) is listed as “decreased”.
As to `O=c1cc(-c2ccc(Oc3c(O)cc4oc(-c5ccc(O)cc5)cc(=O)c4c3O)cc2)oc2cc(O)cc(O)c12` [Hinokiflavone], the “mRNA and protein levels of MUTYH, OGG1, and XRCC1” value in the assay on N/P(14) cells [2] is “reduced”. Also, at CK2α, the CK2α kinase activity result is recorded as “inhibited CK2α activity in a concentration-dependent manner”. The “cleavage of caspase-3, caspase-8, caspase-9, and PARP” value with N/P(14) cells [1] (24-48 h) and in the assay with J82R cells was “enhanced” each time. Besides, in the assay on N/P(14) cells [1] (24 h and 48 h, concentration-dependent), the “phosphorylation of the CK2 substrate consensus sequence ((pS/pT)DXE)” value is “suppressed”. Further, the “accumulation of cells in the sub-G1 phase” value in the assay with N/P(14) cells [3] is listed as “significantly increased”. The “combination index (CI)” value in the assay with N/P(14) cells [4] (HNK with doxorubicin) and in the assay on N/P(14) cells [4] (HNK with mitomycin C) was “below 1” in each case. The GI50 was determined as 0.98 µM in [5]; 1.48 µM in assay [6] (NTUB1, 48 h); 4.09 µM in assay [7].
Take `N.N.[Cl][Pt][Cl]` [cisplatin, reference compound]: the GI50 with J82 cells worked out at 2.58 µM; with NTUB1 cells, 7.89 µM; in [5] (J82R cells, SRB assay) it was 9.47 µM; in assay [6] (N/P(14) cells, 48 h, SRB assay), 47.4 µM.
